Results taken from ChEMBL document CHEMBL1821693, “A novel 3-arylethynyl-substituted pyrido[2,3,-b]pyrazine derivatives and pharmacophore model as Wnt2/β-catenin pathway inhibitors in non-small-cell lung cancer cell lines” (Bioorg Med Chem, 2011).
Activity calls are given as the source filed them. No cut-off for these calls is given here.

Columns and labels:
[1] = Inhibition of Wnt2/beta-catenin signaling pathway in human A549 cells assessed as inhibition of Tcf/Lef transcriptional activity after 24 hrs by dual luciferase reporter gene assay; format: cell-based; settings: A549, 24 h
In short: (§1)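 A549/Wnt2 cells co-transfected by lipofection with pSuper-Topflash (eight TCF sites driving firefly luciferase) or mutant pSuperFopflash, plus pRL-TK renilla for normalization. Compounds added at 37 °C for 24 h. Lysates read by dual-luciferase assay. Firefly/renilla ratio reported as mean ± SEM of triplicates, relative to non-treated cells.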

[2] = system: A549; test: Inhibition of nucleus beta-catenin expression in human A549 cells at cytotoxicity IC50 by Western blot analysis; format: functional, cell-based
[3] = system: A549; test: Cytotoxicity against human A549 cells expressing Wnt2 after 24 to 72 hrs by MTS assay; format: functional, cell-based
In short: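 Wnt2-overexpressing A549 cells (stable pUSEampWnt2, G418 selection) in RPMI-1640 with 10% FBS. Seeded at 8 × 10^3 cells/well and allowed ~24 h to attach. Exposed to a range of concentrations. Viability measured 24 h after treatment by MTS (30 min at 37 °C, A490); IC50 derived.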

[4] = Inhibition of Wnt2/beta-catenin signaling pathway in human A549 cells assessed as inhibition of Tcf/Lef transcriptional activity at cell proliferation IC50 after 24 hrs by dual luciferase reporter gene assay; format: cell-based; settings: dose or concentration not given here; in short: as §1
[5] = system: A549; test: Inhibition of cytosolic beta-catenin expression in human A549 cells at cytotoxicity IC50 by Western blot analysis; format: functional, cell-based
[6] = system: A549; test: Inhibition of total beta-catenin expression in human A549 whole cell extract at cytotoxicity IC50 by Western blot analysis; format: functional, cell-based
[7] = system: A549; test: Antiproliferative activity against human A549 cells expressing Wnt2 after 72 hrs by MTS assay; format: functional, cell-based; settings: for IC50: A549, 72 h
In short: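 A549 cells stably transfected with pUSEampWnt2 (G418-selected), grown in RPMI-1640 with 10% FBS at 37 °C, 5% CO2. Seeded at 3 × 10^3 cells/well and allowed to attach ~24 h. Treated with a range of concentrations.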

[8] = system: A549; test: Inhibition of cyclin D1 mRNA expression in human A549 cells expressing Wnt2 after 24 hrs by RT-PCR analysis; format: functional, cell-based
[9] = system: A549; test: Ratio of IC50 for antiproliferative activity against human A549 cells to IC50 for cytotoxicity against human A549 cells; format: functional
In short: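 Ratio of two MTS IC50s in A549/Wnt2 cells. Proliferation: 3 × 10^3 cells/well, read at 72 h. Cytotoxicity: 8 × 10^3 cells/well, read 24 h after treatment.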

Compound | IC50 [1] | inhibition [2] | IC50 [3] | inhibition [4] | inhibition [5] | inhibition [6] | inhibition [7] | IC50 [7] | inhibition [8] | Ratio IC50 [9]
CN(C)CCOc1nc2ccccc2nc1C#Cc1ccccc1 | 758 nM |  |  |  |  |  |  |  |  | 
Fc1cccc(C#Cc2nc3ncccc3nc2OCCN2CCCC2)c1 |  | Active | 2450 nM | 30% | Active | Active |  |  |  | 
COc1cc(C#Cc2nc3ncccc3nc2OCCCN(C)C)cc(OC)c1 |  | Active | 380 nM | 30% | Active | Active |  |  |  | 
COc1c(C[C@@H](C)OC(=O)Oc2ccc(O)cc2)c2c3c(C[C@@H](C)OC(=O)c4ccccc4)c(OC)c(=O)c4c(O)cc(OC)c(c5c(OC)cc(O)c(c1=O)c52)c43 [CALPHOSTIN C] |  |  | 3200 nM |  |  |  |  |  |  | 
C(#Cc1nc2ncccc2nc1OCCc1ccccn1)c1ccccc1 | 120 nM | Active | 200 nM | 50% | Active | Active | Dose-dependent effect | 43 nM | Active | 
COc1ccc(C#Cc2nc3ncccc3nc2OCCN(C)C)c(C)c1 |  | Active | 2950 nM | 30% | Active | Active | Dose-dependent effect | 830 nM |  | 
CCN(CC)CCOc1nc2cccnc2nc1C#Cc1ccc(OC)cc1 |  | Active | 640 nM | 50% | Active | Active | Dose-dependent effect | 208 nM | Active | 3.07
C(#Cc1nc2ncccc2nc1OCCN1CCCC1)c1ccccc1 |  | Active | 720 nM | 30% | Active | Active |  |  |  | 
Cc1ccc(C#Cc2nc3ncccc3nc2OC(C)CN(C)C)cc1 (stereo unspecified) |  | Active | 1900 nM | 30% | Active | Active |  |  |  | 
COc1cccc(C#Cc2nc3ncccc3nc2Cl)c1 |  | Active | 4000 nM | 50% | Active | Active |  |  |  | 
CN1CCCC(Oc2nc3cccnc3nc2C#Cc2ccccc2)C1 (stereo unspecified) |  | Active | 720 nM | 30% | Active | Active |  |  |  | 
CN(C)c1cccc(COc2nc3cccnc3nc2C#Cc2ccccc2)c1 |  | Active | 1720 nM | 30% | Active | Active |  |  |  | 
CC(C)N(CCOc1nc2cccnc2nc1C#Cc1cccc(F)c1)C(C)C |  | Active | 2890 nM | 50% | Active | Active |  |  | Active | 
COc1cccc(C#Cc2nc3ncccc3nc2OCCCN(C)C)c1 |  | Active | 280 nM | 30% | Active | Active |  |  |  | 
CN(C)CCOc1nc2cccnc2nc1C#Cc1cccc(F)c1 |  | Active | 1940 nM | 30% | Active | Active | Dose-dependent effect | 535 nM | Active | 
